# Screens as filed in PubChem.
# Rows were chosen to be rich in hits. Some 3.5% of all compounds tested hit in one or more screens of this group.
# ERa coact inh = ER-alpha (human) coactivator binding inhibition. inhibition, % at 25.6 µM. AID 629. 1.7% of 86,000 active. P03372. TR-FRET ER-alpha LBD / SRC-1 peptide, estradiol-bound; in the data active = inhibition above about 50%;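 also: 0% = receptor plus peptide control and 100% = peptide only without receptor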
# sEH inh = soluble epoxide hydrolase (human) inhibition; P34913; recombinant human sEH enzymatic activity assay; 0.34% of 91,000 active; inhibition, % at 2 µM; in the data active = inhibition above about 80%
# Target sequence (P34913 whole entry, looked up): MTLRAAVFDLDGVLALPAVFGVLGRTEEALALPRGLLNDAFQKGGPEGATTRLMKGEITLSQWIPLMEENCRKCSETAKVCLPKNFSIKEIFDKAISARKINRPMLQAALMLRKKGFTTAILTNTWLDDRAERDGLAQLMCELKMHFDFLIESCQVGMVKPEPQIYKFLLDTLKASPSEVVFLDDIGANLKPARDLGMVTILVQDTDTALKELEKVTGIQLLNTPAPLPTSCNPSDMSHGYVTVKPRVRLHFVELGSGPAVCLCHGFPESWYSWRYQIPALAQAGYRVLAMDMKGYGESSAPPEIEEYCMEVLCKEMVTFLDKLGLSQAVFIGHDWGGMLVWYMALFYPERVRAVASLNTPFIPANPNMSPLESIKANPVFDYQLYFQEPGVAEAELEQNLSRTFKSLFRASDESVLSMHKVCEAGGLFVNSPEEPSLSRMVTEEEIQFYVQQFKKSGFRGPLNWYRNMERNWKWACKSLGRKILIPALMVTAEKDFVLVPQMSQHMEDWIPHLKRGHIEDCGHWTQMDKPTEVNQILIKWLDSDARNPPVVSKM
# ERa coact pot = enhances coactivator binding to human estrogen receptor alpha | P03372 | TR-FRET ERalpha-LBD/SRC-Cy5 coactivator binding, 2 h; 100 = basal binding, no effect | coactivator binding (% of control), % at 25.6 µM | 1.3% of 86,000 active | AID 639; in the data active = activity above about 200%;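 also: binding measured in presence of low estradiol as agonist stimulus; 0% = peptide alone without receptor and 100% = receptor with peptide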
# sEH act = soluble epoxide hydrolase (human) activation; purified human sEH enzymatic activity, activator screen; activation, % at 2 µM; 0.04% of 91,000 active; in the data active = activation above about 37%
# HIV Rev-RRE inh = HIV Rev-RRE protein-RNA interaction inhibition; Rev peptide-RRE RNA binding, FRET; inhibition, % at 8 µM; P05866; 0.79% of 97,000 active;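 active = inhibition above the screen-wide mean plus 3 SD, cut at about 35% in these data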;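 also: 0% = median DMSO wells and 100% = median Neomycin B control wells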
# Target sequence (P05866 whole entry, looked up): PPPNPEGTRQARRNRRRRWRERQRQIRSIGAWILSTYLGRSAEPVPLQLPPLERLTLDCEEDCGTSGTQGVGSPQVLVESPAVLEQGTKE
#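 Assay system: Rev peptide and RRE RNA, both fluorescently labelled; times: 5 min preincubation and 15 min binding, 25 °C; detection: FRET, ex 480 nm, em 540 and 671 nm; read-out basis: % inhibition from 671/540 nm acceptor-to-donor ratio, scaled between controls; benchmarks: DMSO low control, neomycin B high control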
# ERb SRC1 inh = blocks coactivator binding to human estrogen receptor beta; TR-FRET ER-beta LBD / SRC1-Cy5 peptide binding; receptor agonist-loaded with 1 µM estradiol; Q92731; inhibition, % at 25.6 µM; 1.3% of 86,000 active;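 active = compounds whose percent inhibition of the receptor-coactivator binding signal exceeds about 50% in the single-dose screen, limit read from the data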;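 also: 0% = receptor plus peptide wells without compound and 100% = peptide-only wells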
# * hit, by the source's call; / = not tested or not shown; [ ] = another dose, or the depositor's remark.
SMILES,ERa coact inh,sEH inh,ERa coact pot,sEH act,HIV Rev-RRE inh,ERb SRC1 inh
CCOc1ccc(C2C=C(c3ccc(C)cc3)Nc3nnnn32)cc1 (configuration not stated),-2.4,3.1,117.8,-1.4,39.2*,-4.9
O=C(Nc1nnc(-c2ccc3c(c2)OCCO3)o1)c1ccc(Cc2ccccc2)cc1,45.5,-11.4,350.9*[fluorescence artefact?],15.4,-3.4,64.5*[fluorescence artefact?]
COC(=O)C1CCN(C(=O)COC(=O)Cc2c[nH]c3ccccc23)CC1,-2.3,/,111.5,/,2.5,-2.7
CCOc1cc(/C=C2/C(=N)N3C=CSC3=NC2=O)ccc1OCCCOc1ccccc1C,37.8,-15.1,78.8,14.8,11.6,32.9
Cc1cc(C)c(C#N)c(SC2CCCCC2=O)n1 (configuration not stated),-6.7,-0.5,105.5,-0.2,-2.5,-6.0
CCN1CCN(C(=S)Nc2ccc([N+](=O)[O-])cc2)CC1,/,-3.0,/,5.9,2.1,/
O=C(Nc1ccc(-c2nc3ccccc3o2)cc1)c1ccc2c(c1)OCO2,57.2*[fluorescence artefact?],7.2,184.8,-9.0,3.2,43.8
COc1ccccc1/C=c1\sc2nc(-c3ccccc3OC)nn2c1=O,/,-8.6,/,9.4,-5.7,/
CCC(Sc1ncnc2sc(C)c(C)c12)C(=O)OC (configuration not stated),63.2*[fluorescence artefact?],3.1,41.9,-2.8,5.9,60.6*
O=c1cc(CN2CCN(c3ccccc3)CC2)c2cc(O)c(-c3ccccc3)cc2o1,79.0*[fluorescence artefact?],-4.9,84.4,6.5,3.1,34.8
COC(=O)c1ccccc1OCCCOc1ccc(C=O)cc1OC,/,-3.5,/,3.1,3.7,/
O=c1oc2c(CN3CCCCC3)c(O)ccc2cc1-c1nc2ccccc2[nH]1,4.7,/,130.4,/,/,5.0
CCOC(=O)c1ccc(NC(=O)N2CCc3ccccc32)cc1,13.5,49.4,241.0*[fluorescence artefact?],-47.6,4.5,4.2
COc1ccc2cc3cc(C(=O)Nc4cc(OC)c(OC)c(OC)c4)oc3nc2c1,0.5,8.9,143.6,-8.5,-0.1,2.4
Cc1csc(NC(=O)c2sc3nc(-c4cccs4)ccc3c2N)n1,85.1*[fluorescence artefact?],-25.4,41.4,24.4,101.6*[fluorescence artefact?],52.8*[fluorescence artefact?]
COc1ccc(/C=N\NC(=O)C2=NNC(=O)C2C)cc1 (configuration not stated),/,-5.0,/,2.1,5.0,/
O=C(c1ccc(CN2CCOCC2)cc1)N1CCN(c2ccccc2)CC1,-4.2,-3.8,108.2,9.8,4.6,-5.3
Cn1cc(NC(=O)c2cc(NC(=O)c3cc(NC=O)cn3C)cn2C)cc1C(=O)NCCC(=N)N,60.6*,/,43.9,/,/,71.1*
O=C(Nc1nnc(-c2ccc3c(c2)CCCC3)o1)c1ccccc1,2.4,8.0,88.8,-5.9,4.4,-4.2
Cc1sc2ncnc(SCC(=O)c3ccc(Cl)s3)c2c1C,-0.4,8.3,243.1*,-8.8,10.5,-2.7
COc1ccc(CCN2C(=O)C(O)=C(C(C)=O)C2c2ccccc2OC)cc1OC (configuration not stated),24.5,6.0,111.5,-5.8,-2.8,-8.4
CC(C)c1cc(CN2CCN(CCC#N)CC2)cc(C(C)C)c1O,-4.3,4.0,115.0,-5.8,2.1,-1.1
Cc1cc(C(=O)CSc2nnc(-c3ccco3)o2)c(C)n1Cc1ccco1,53.8*[fluorescence artefact?],-12.8,177.2,9.6,-7.8,41.1
COc1ccc(S(=O)(=O)c2c(N)n(Cc3ccco3)c3nc4ccccc4nc23)cc1,83.3*[fluorescence artefact?],-10.0,37.1,10.1,52.9*,78.2*[fluorescence artefact?]
CCC(CC)NC(=O)c1ccccc1Oc1ccccc1,-3.4,2.6,111.4,-4.3,6.8,-0.7
SMILES,ERa coact inh,sEH inh,ERa coact pot,sEH act,HIV Rev-RRE inh,ERb SRC1 inh
CCOc1ccc2nc(N3CCC(C(=O)N4CCN(C(=O)c5ccco5)CC4)CC3)sc2c1,8.7,/,84.8,/,/,-14.2
O=C(COC(=O)COc1ccc(Nc2ccccc2)cc1)NCc1ccco1,30.1,-5.5,68.8,5.0,5.5,52.0*[fluorescence artefact?]
COc1ccc2c(c1)c(=O)oc1cc3oc(C)c(C)c3cc12,67.0*,-8.3,72.2,6.3,2.2,56.6*
CCc1nc2ccccc2c(=O)n1NC(=O)c1c(O)c2ccccc2[nH]c1=O,-36.4,/,272.9*,/,/,0.2
COc1ccc(C2=Nc3ccccc3OC2)cc1,-8.7,11.2,108.9,-12.7,3.8,-3.4
O=c1ccc2cc3c([nH]c4ccc(Br)cc43)oc-2c1O,71.9*[fluorescence artefact?],-4.3,19.4,9.6,36.7*,74.4*[fluorescence artefact?]
CCCCNS(=O)(=O)c1ccc2nc(SCC(=O)c3ccc(C#N)cc3)[nH]c2c1,6.8,/,279.3*,/,/,6.5
COCCN1CCn2c(nc3cc(NC(=O)NC4CCCCC4)ccc32)C1,11.3,76.2,94.0,-75.9,14.5,10.3
CCN(CCO)c1ncnc2c1sc1nc(C(C)C)c3c(c12)CC(C)(C)OC3,/,-0.6,/,-0.7,-4.0,/
COc1ccccc1C1CN(c2ccc(F)cc2F)N=C1c1cccs1 (configuration not stated),-6.2,-34.8,95.2,37.6*,6.6,-3.5
COc1ccc(C)cc1NC(=O)c1cnc2scc(C)n2c1=O,20.1,/,215.7*[fluorescence artefact?],/,/,9.4
COc1ccc(-c2ccc(C#N)c(SCC(=O)Nc3sc4c(c3C#N)CCC4)n2)cc1OC,84.3*[fluorescence artefact?],-9.5,149.9,10.3,7.4,64.8*[fluorescence artefact?]
O=[N+]([O-])c1ccc(N/N=C/c2cn(-c3ccccc3)nc2-c2ccccc2)cc1,/,-3.4,/,5.9,63.7*,/
CS(=O)(=O)N1CCCC(C(=O)N2CCc3ccccc3C2)C1 (configuration not stated),/,-3.0,/,1.7,1.8,/
COc1ccc(CNC(=O)/C=C/c2cc3c(cc2Br)OCO3)cc1,/,86.5*,/,-86.1,-0.5,/
Cc1cccc(C(=O)NC(NCCc2ccccc2)C(Cl)(Cl)Cl)c1 (configuration not stated),/,-1.4,/,1.3,8.4,/
COc1ccc(C)cc1NC(=O)c1cnc2n(c1=O)CCS2,-17.2,-6.8,95.2,7.4,2.8,-34.1
COc1ccc(S(=O)(=O)N(C)c2c(C)n(C)n(-c3ccccc3)c2=O)cc1OC,-1.8,9.4,110.8,-9.3,8.2,-3.7
COc1ccc2nc3oc(C(=O)N4CCN(c5cccc(Cl)c5)CC4)cc3cc2c1,62.1*[fluorescence artefact?],-7.8,113.2,5.2,1.5,35.4
CS(=O)(=O)N(Cc1ccc(C(=O)NCc2ccco2)cc1)c1ccccc1,3.6,18.9,91.4,-18.9,1.6,11.9
N#CC1=C(N)SC(N)=C(C#N)C1c1cccc(O)c1,1.5,-4.5,51.3,4.2,73.9*,17.6
CC1=NOC(=O)/C1=C/c1ccc(N(C)C)cc1,/,-0.5,/,1.4,86.2*,/
Cc1[nH]nc2c1C(c1ccsc1C)C(C#N)=C(N)O2 (configuration not stated),/,-8.1,/,7.8,5.8,/
CCn1nc(C)c(/C=C2\CCCC3=C2OC(N)=C(C#N)C3c2c(C)nn(CC)c2C)c1C (configuration not stated),3.4,10.4,124.7,-9.8,46.9*,-17.3
